Assay results from the EternaBench riboswitch data.

Test system: MS2 coat protein
Experiment: apparent Kd, MS2 coat protein; higher = weaker binding; RNA-MaP array; FMN 200 µM where present
Method in brief: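 Stalled E. coli RNA polymerase transcribed the designs on Illumina sequencing-chip clusters. SNAP-549-labelled MS2 coat protein was titrated from 0.7 or 1.5 nM, doubling to 3 µM, without and then with constant ligand, in 100 mM Tris-HCl pH 7.5, 80 mM KCl, 4 mM MgCl2, BSA, DTT, yeast tRNA and Tween-20. Per-cluster binding curves were fitted to green signal normalised to red-channel RNA signal and control-cluster median Fmax. The apparent Kd is the median of the filtered fits.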

[1] = designed as: ON switch for flavin mononucleotide, no ligand
[2] = ligand present: flavin mononucleotide, designed as: ON switch for flavin mononucleotide
[3] = designed as: OFF switch for flavin mononucleotide, no ligand
[4] = ligand present: flavin mononucleotide, designed as: OFF switch for flavin mononucleotide

| Sequence | apparent Kd [1] | apparent Kd [2] | apparent Kd [3] | apparent Kd [4] |
| --- | --- | --- | --- | --- |
| ACAUGAGGAUCACCCAUGUAUACAUAGGAUAUUGGUGAUCAGGCAUGUUAUACAGGAUAUGUCUGCGAGAAGGAUGCACGUUGC | 680 nM | 476 nM | – | – |
| ACCAAUGCAGGAUAUACAUGAGGAUCACCCAUGUAUAACCUACAUAGAUGAUUAUUAUGUAGAAGGGUAUUGGA | – | – | 13.2 nM | 12.9 nM |
| AAAAGGUCAGGAUAUGCCCUCCUGGUGGAAAAGCCUGGUGGGCAGAAGGGACAUGAGGAUCACCCAUGUAAAAA | – | – | 60.8 nM | 81.8 nM |
| CCGCCAUAAGUCAGGAUAUUCUUUAAGUUGUUGGAGAAGAAGGGACAUGAGGAUCACCCAUGUAAUAGGCCUCA | – | – | 842 nM | 598 nM |
| UGCUAGGACCUAGGAUAUCCUGGGUUGGUGGUGCUUGAUGACCGGACAUGAGGAUCACCCAUGUAGGAGAAGGAGGUUGUUAAG | – | – | 61.2 nM | 100 nM |
| GGACGACACAUCUACAUGAGGAUCACCCAUGUCAAAAGACAUGAGGAUAUGCUACCUAAUUGGUAGCAGAAGGCAUGGUCGUCC | 1370 nM | 67.2 nM | – | – |
| GUCAGCUCGUGAGGAUAUACGACACUGCUUCGGCAGUGUAUUAAGAUCACAUGAGGAUCACCCAUGUAGAAGGCACGAGCUGAU | – | – | 8.64 nM | 145 nM |
| GGAUGAGAAACUCAUCCAAUACGAACAUGAGGAUCACCCAUGUAGGAUAUGCUACUCAAAGAGUAGCAGAAGGACAUGUGUCUU | – | – | 27.4 nM | 159 nM |
| UAAGAGUGAGGAUAUUCGUAGUACACGGAGACGUGUAUUACGGAGAAGGCACAUGAGGAUCACCCAUGUUCCUU | – | – | 15.6 nM | 48.5 nM |
| UAUAUACAUGAGGAUCACCCAUGUGAGGAUAUGCUUUAUUAUUAUUAUUAUUAUUAUUGCAGAAGGUACAUUAU | – | – | 28.9 nM | 28.8 nM |
| UUAAAUCAUGUAGGAUAUGCAUGGCGAAGCUACGCAGAAGGACAUGAGGAUCACCCAUGUUAAAGCUACCGUAUACGGUGGCAA | – | – | 131 nM | 174 nM |
| AAAAGGUCAGGAUAUCGGCGCGGUUGGGAGGCAGGUCCGCGCGAGAAGGGACAUGAGGAUCACCCAUGUUAAAA | – | – | 29.2 nM | 32.4 nM |
| CGAUGGCAUGUAGGAUAUCGAGCUCAAAGAGCUCGAGAAGGACAUGAGGAUCACCCAUGUGCUCACAGACAGUGAGCGCUAUCG | – | – | 31.2 nM | 156 nM |
| GUAGCUAUCGGAGGAUAUUCAUACCGGAAACGGACAUGAGGAUCACCCAUGUGGCGAAAGCCUUGGGAGAAGGCUGAUAGCUAC | 257 nM | 7.37 nM | – | – |
| UUUUUGUCAGGAUAUCGUGCAUACAACGAAAGUUCUAUGUGCGAGAAGGGACAUGAGGAUCACCCAUGUUACGG | – | – | 109 nM | 371 nM |
| UCGGCGCGAGGAUAUACGUUUGCUUUUUUGGGUCGUUGCGUACAUGAGGAUCACCCAUGUAGAAGGCGCGCCGC | – | – | 27.4 nM | 187 nM |
| GACCGCGAGGAAGGAUAUGGAGCCUUAUUGGCUCCAGAAGGUCCAUAAAGGACAUGAGGAUCACCCAUGUGGUGAGAAGCGGUC | 2070 nM | 179 nM | – | – |
| UGGUACAUGAGGAUCACCCAUGUAAGAGCCCUCAUGCGAUGUAGAAGGAUUAUGCGAGUAGUGCAAUAGGAUAUACAUGAGUUU | – | – | 216 nM | 163 nM |
| UCGUUUAUACAAGGAUAUCAAUUAUAGCUAAAUUCAACAUGAGGAUCACCCAUGUAACUAUGGAGUGAGAAGGUGUAAUGGCUU | 116 nM | 310 nM | – | – |
| GGUGGGAAGUAAGGAUAUCGGCCAUAGUUAGGGCGAGAAGGUACAUGAGGAUCACCCAUGUCGUCGCUAGGGACGGGUCCGGCC | – | – | 6.54 nM | 6.96 nM |
| UGCCUACAUGAGGAUCACCCAUGUGAGGAUAUCCUGCGAGGAUCAAAAGAUCCUCGUGGGAGAAGGCGCUUGGA | – | – | 18.9 nM | 32.3 nM |
| ACGACUAGAGGAUAUACAUGAGGAUCACCCAUGUAACUGUCAGGAAACUGACGGAGAUGUAGAAGGCUAGUCGA | – | – | 16.8 nM | 37.4 nM |
| AAGAACUAAGGAUAUACAUGAGGAUCACCCAUGUCUUUUACAUGUUACUGGCCCGCAUGUAGAAGGUAGAAAAG | – | – | 78.6 nM | 135 nM |
| GCCAUCACAUGAGGAUAUGCUCCCGUUUCGGGAGCAGAAGGCGUGUCAUAAGACAUGAGGAUCACCCAUGUAGUUAAGAUGGCA | 399 nM | 12.7 nM | – | – |

| Sequence | apparent Kd [1] | apparent Kd [2] | apparent Kd [3] | apparent Kd [4] |
| --- | --- | --- | --- | --- |
| AAAGCACGAGGAUAUACAUGAGGAUCACCCAUGUAUAAAAAAAAAAAAAAAUCCUCAUGUAGAAGGCGUGCAAA | – | – | 53.6 nM | 41 nM |
| AAUAGGCUCGCGCAGGAUAUGGAUCAUUCCACAUGAGGAUCACCCAUGUUAAGGAGCCCUUGCAUCCAGAAGGGUGUUGGUCUUU | 35.7 nM | 13.1 nM | – | – |
| UAGAAGUCAGGAUAUCCUGCUCGUCACUUGCGUGAUGAGUAGGAGAAGGGACAUGAGGAUCACCCAUGUAAAGA | – | – | 53.8 nM | 53.4 nM |
| UGGUACAUGGGAGGAUAUGGGACAUGAGGAUCACCCAUGUGAAAAUUAAAUAUGCCGAGAGGCAACUAGAAGGCCCAUGUACCU | 29.9 nM | 14.9 nM | – | – |
| CUGGUGUGAGGAUAUCUACGCCAUGUCUUUGACAUGGCGCAAGAGAAGGCACAUGAGGAUCACCCAUGUACUUC | – | – | 21.7 nM | 74.4 nM |
| AACGUGUGAGGAUAUUAGUUGUACGUCAAUAGACGUAUAAGUGAGAAGGCACAUGAGGAUCACCCAUGUUCCUG | – | – | 23.9 nM | 195 nM |
| GAACGUGACAUGAGGAUCACCCAUGUUGCCUUGGCCAGGUCGUAGGAUAUCCUGAUGAUUAAUUUGGAGAAGGGCGACUGGGAG | 36.1 nM | 15.3 nM | – | – |
| GGAAAGGACAGAGGAUAUACGUGCUAGAGAUACUAGCAAAAUUUCCUCACAUGAGGAUCACCCAUGUAGAAGGCUGUCCUAUCG | – | – | 16.2 nM | 394 nM |
| GACGUACAUGAGGAUCACCCAUGUACAAACGUACAAGGAUAUGUGUGGAAACCGUACUAUACAGAAGGUGUUUGUC | 14.3 nM | 14.1 nM | – | – |
| UUUAUGUCAGGAUAUGAGUAGUAGAACAAUAGUACUACUACUCAGAAGGGACAUGAGGAUCACCCAUGUUCCUC | – | – | 18.2 nM | 98.8 nM |
| AUGGUUCUCGUAGGAUAUGUAGGAUAUGCCUACAUGAGGAUCACCCAUGUUCGCAUGGCAGAAGGACAGAAGGACGAUCACCAA | 365 nM | 19.2 nM | – | – |
| GCUGUCGCAUGAGGAUAUGGUCAGGUUUCCUGACCAGAAGGCAUGUCAAUAGACAUGAGGAUCACCCAUGUAGUAAAGACAGCA | 447 nM | 36.4 nM | – | – |
| UCGAUCGGAGGAUAUGCUAAUGCAACUACUGCAGUUUCAAAACAUGAGGAUCACCCAUGUAGAAGGCCGAUAUA | – | – | 17 nM | 15.6 nM |
| GCAUGCAAGUAGAAGGACGGAUAUUUUGAAAACGUAGGAUAUACAGAAUCAUAUCCACAAGGUUACAUGAGGAUCACCCAUGUA | – | – | 8.19 nM | 8.08 nM |
| UGUCGGAGUAGAGGAUAUUACAUGAGGAUCACCCAUGUAUGAACCAAUAGCUGGAAACAGCAAUGUAAGAAGGCUGCUCCGACA | – | – | 8.91 nM | 110 nM |
| GGUCGGCGAGGAUAUACAUGAGGAUCACCCAUGUGAUAGAUUGCACGCGUACGUGUAUGUAGAAGGCGCUGACG | – | – | 21.8 nM | 200 nM |
| UAUGCCUUUGUGAGGAUAUACUUUGUUUGGUCGUAGUAGAAGGCACAUGAGGAUCACCCAUGUAGAUUUUUGGU | – | – | 27.5 nM | 72.2 nM |
| AUUAUGACCGAGUUAUAACUCUAAACAUGAGGAUCACCCAUGUAGGAUAUCAGCACGAUAAGUGCUGAGAAGGACAUCUCGGUC | – | – | 16.4 nM | 18.1 nM |
| AGCACGAAGAUUAUUAUGAAUAAACAUGAGGAUCACCCAUGUAAGGAUAUCGACUCGAAUAGAGUCGAGAAGGUACAUACGUGC | – | – | 11 nM | 51.8 nM |
| AUUAUUUAUAGUUAUUGGUAAUUGACAGAAGGUGAAAGUGUCACAUGAGGAUCACCCAUGUUCUUCAAGGAUAUGUUGGUAUAC | 88.3 nM | 14 nM | – | – |
| GUAGCUGCAGGAUAUCUAUCUUCUGACAUGAGGAUCACCCAUGUACUUACUUGGCUCAGUGGAGAAGGGCAGCGUU | – | – | 124 nM | 84.2 nM |
| GCACUGGAUGUAGGAUAUCAGGACGAUAAGUCCUGAGAAGGACAUGAGGAUCACCCAUGUGCUUAAACCAGUGCAUAUAAUAUA | – | – | 12.2 nM | 18.4 nM |
| CUAUUACGAGGAUAUGAUUUAAAUAACAUGAGGAUCACCCAUGUUUUUACGUUAUUUUAUUUAGAAGGCGUAUAGU | – | – | 41.8 nM | 31 nM |
| AUUUAAAAGUCAGGAUAUGGUAGAUUAUUCUUAUCAGAAGGGAUUAUUAUACUCAAGUACAUGAGGAUCACCCAUGUUAAAUCA | 18.1 nM | 10.2 nM | – | – |
